# Assay results published in ChEMBL document CHEMBL3091406, “Design and synthesis of novel antimicrobials with activity against Gram-positive bacteria and mycobacterial species, including M. tuberculosis” (2013).
# Experiments:
# Format in all cases: functional
# [1] = tested on: Staphylococcus aureus; assay: Antibacterial activity against Staphylococcus aureus ATCC 29213 by CLSI method
# [2] = tested on: Escherichia coli; assay: Antibacterial activity against Escherichia coli […] by CLSI method
# [3] = tested on: Mycolicibacterium fortuitum; assay: Antimycobacterial activity against Mycobacterium fortuitum
# Method in brief: (§1)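 MIC in Middlebrook 7H9 broth with 10% OADC; strains from University of Wisconsin-La Crosse culture collection; rifampin as positive control; reported MIC is compiled from geometric means of three separate runs.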
# [4] = tested on: Mycolicibacterium smegmatis; assay: Antimycobacterial activity against Mycobacterium smegmatis
# [5] = tested on: Bacillus cereus; assay: Antibacterial activity against Bacillus cereus by CLSI method
# [6] = tested on: Mycobacterium intracellulare; assay: Antimycobacterial activity against Mycobacterium intracellulare; method in brief: as §1
# [7] = tested on: Mycobacterium avium; assay: Antimycobacterial activity against Mycobacterium avium; method in brief: as §1
# [8] = tested on: Mycobacteroides chelonae; assay: Antimycobacterial activity against Mycobacterium chelonae; method in brief: as §1
# [9] = tested on: Mycobacterium kansasii; assay: Antimycobacterial activity against Mycobacterium kansasii; method in brief: as §1
# [10] = tested on: Mycobacterium tuberculosis; assay: Antimycobacterial activity against Mycobacterium tuberculosis H37Rv after 7 days by BacTiter-Glo method; conditions: 168 h
# Method in brief: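 Strain H37Rv in 384-well plates, Middlebrook 7H12 broth with palmitate and 0.5% BSA; compounds diluted in medium to 2× final concentration; inoculum 1-2 × 10⁵ CFU/mL; amikacin positive control on every plate; 7 days at 37 °C, ~95% humidity; compound autofluorescence pre-read (ex 535/em 590 nm); BacTiter-Glo reagent added, 20 min room temperature, luminescence read.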
# [11] = tested on: Mycobacterium tuberculosis; assay: Ratio of ethambutol MIC to compound MIC for Mycobacterium tuberculosis H37Rv after 7 days by BacTiter-Glo method
# [12] = tested on: Mycolicibacterium smegmatis; assay: Ratio of rifampin MIC to compound MIC for Mycobacterium smegmatis
SMILES,MIC [1],MIC [2],MIC [3],MIC [4],MIC [5],MIC [6],MIC [7],MIC [8],MIC [9],MIC [10],Ratio [11],Ratio [12]
CCOC(=O)[C@@H]1O[C@H]1C(=O)c1ccc(C(C)(C)C)cc1,32 µg/mL,> 128 µg/mL,> 128 µg/mL,128 µg/mL,–,–,–,–,–,–,–,–
CC(C)(C)c1ccc(S/C=C\C(=O)NC2CC2)cc1,> 128 µg/mL,> 128 µg/mL,–,> 128 µg/mL,> 128 µg/mL,–,–,–,–,–,–,–
CCOC(=O)/C=C\Sc1ccc(C(C)(C)C)cc1,> 128 µg/mL,> 128 µg/mL,–,16 µg/mL,> 128 µg/mL,–,–,–,–,–,–,–
CN(C)C(=O)/C=C\Sc1ccc(C(C)(C)C)cc1,> 128 µg/mL,> 128 µg/mL,–,64 µg/mL,16 µg/mL,–,–,–,–,–,–,–
CCOC(=O)CCCc1ccc(C(C)(C)C)cc1,> 128 µg/mL,> 128 µg/mL,32 µg/mL,64 µg/mL,–,> 128 µg/mL,> 128 µg/mL,32 µg/mL,128 µg/mL,–,–,–
CN(C(=O)/C=C\Sc1ccc(C(C)(C)C)cc1)c1ccccc1,> 128 µg/mL,> 128 µg/mL,–,32 µg/mL,> 128 µg/mL,–,–,–,–,–,–,–
CC[C@@H](CO)NCCN[C@@H](CC)CO [ETHAMBUTOL],–,–,–,–,–,–,–,–,–,1.2 µg/mL,–,–
CCOC(=O)/C=C\C(=O)c1ccc(C(C)(C)C)cc1,4 µg/mL,> 128 µg/mL,8 µg/mL,8 µg/mL,8 µg/mL,8 µg/mL,32 µg/mL,16 µg/mL,64 µg/mL,0.8 µg/mL,1.5,8
CCOC(=O)/C=C\C(=O)c1cc2ccccc2s1,1 µg/mL,128 µg/mL,16 µg/mL,4 µg/mL,–,4 µg/mL,16 µg/mL,8 µg/mL,8 µg/mL,0.4 µg/mL,3,16
CCOC(=O)CCSc1ccc(C(C)(C)C)cc1,> 128 µg/mL,> 128 µg/mL,> 128 µg/mL,> 128 µg/mL,> 128 µg/mL,> 128 µg/mL,> 128 µg/mL,> 128 µg/mL,> 128 µg/mL,–,–,–
CC(C)(C)c1ccc(S/C=C\C(=O)O)cc1,> 128 µg/mL,> 128 µg/mL,–,> 128 µg/mL,128 µg/mL,–,–,–,–,–,–,–
NNC(=O)c1ccncc1 [ISONIAZID],–,–,–,–,–,–,–,–,–,0.25 µg/mL,–,–
CO[C@H]1/C=C/O[C@@]2(C)Oc3c(C)c(O)c4c(O)c(c(/C=N/N5CCN(C)CC5)c(O)c4c3C2=O)NC(=O)/C(C)=C\C=C\[C@H](C)[C@H](O)[C@@H](C)[C@@H](O)[C@@H](C)[C@H](OC(C)=O)[C@@H]1C [RIFAMPIN],–,–,32 µg/mL,64 µg/mL,–,1 µg/mL,2 µg/mL,32 µg/mL,0.5 µg/mL,< 0.03 µg/mL,–,–
CNC(=O)/C=C\Sc1ccc(C(C)(C)C)cc1,> 128 µg/mL,> 128 µg/mL,–,> 128 µg/mL,128 µg/mL,–,–,–,–,–,–,–
CN(C)[C@@H]1C(O)=C(C(N)=O)C(=O)[C@@]2(O)C(O)=C3C(=O)c4c(O)cccc4[C@@](C)(O)[C@H]3C[C@@H]12 [TETRACYCLINE],0.25 µg/mL,1 µg/mL,–,–,–,–,–,–,–,–,–,–
O=C(O)/C=C\Sc1nc2ccccc2s1,> 128 µg/mL,> 128 µg/mL,–,> 128 µg/mL,> 128 µg/mL,–,–,–,–,–,–,–
CCOC(=O)[C@@H]1C[C@H]1C(=O)c1ccc(C(C)(C)C)cc1,64 µg/mL,> 128 µg/mL,64 µg/mL,16 µg/mL,–,–,–,–,–,–,–,–
CC(C)N(C(=O)/C=C\Sc1nc2ccccc2s1)C(C)C,> 128 µg/mL,> 128 µg/mL,–,> 128 µg/mL,> 128 µg/mL,–,–,–,–,–,–,–
CCOC(=O)c1ccccc1C(=O)c1ccc(C(C)(C)C)cc1,> 128 µg/mL,> 128 µg/mL,> 128 µg/mL,> 128 µg/mL,–,> 128 µg/mL,> 128 µg/mL,> 128 µg/mL,> 128 µg/mL,–,–,–
CCOC(=O)C#CC(=O)c1ccc(C(C)(C)C)cc1,> 128 µg/mL,> 128 µg/mL,> 128 µg/mL,> 128 µg/mL,> 128 µg/mL,> 128 µg/mL,> 128 µg/mL,> 128 µg/mL,> 128 µg/mL,–,–,–
CC(C)(C)c1ccc(S/C=C\C(=O)OCC2CC2)cc1,> 128 µg/mL,> 128 µg/mL,–,16 µg/mL,128 µg/mL,–,–,–,–,–,–,–
CCOC(=O)CCC(=O)c1ccc(C(C)(C)C)cc1,> 128 µg/mL,> 128 µg/mL,> 128 µg/mL,> 128 µg/mL,–,> 128 µg/mL,> 128 µg/mL,> 128 µg/mL,> 128 µg/mL,–,–,–
CC(C)N(C(=O)/C=C\Sc1ccc(C(C)(C)C)cc1)C(C)C,> 128 µg/mL,> 128 µg/mL,–,64 µg/mL,> 128 µg/mL,–,–,–,–,–,–,–
CC(C)(C)c1ccc(S/C=C\C(=O)Nc2ccccc2)cc1,> 128 µg/mL,> 128 µg/mL,–,> 128 µg/mL,> 128 µg/mL,–,–,–,–,–,–,–
CC(C)=CCOC(=O)/C=C/C(=O)c1ccc(C(C)(C)C)cc1,0.5 µg/mL,> 128 µg/mL,64 µg/mL,> 128 µg/mL,–,> 128 µg/mL,> 128 µg/mL,32 µg/mL,> 128 µg/mL,–,–,–
CCOC(=O)/C=C/C(=O)c1ccc(C(C)(C)C)cc1,2 µg/mL,> 128 µg/mL,4 µg/mL,8 µg/mL,4 µg/mL,4 µg/mL,16 µg/mL,8 µg/mL,32 µg/mL,0.8 µg/mL,1.5,8
CCOC(=O)/C=C/Cc1ccc(C(C)(C)C)cc1,16 µg/mL,> 128 µg/mL,> 128 µg/mL,> 128 µg/mL,–,> 128 µg/mL,> 128 µg/mL,> 128 µg/mL,> 128 µg/mL,–,–,–
CC(C)(C)c1ccc(C(=O)/C=C/C(=O)O)cc1,32 µg/mL,> 128 µg/mL,> 125 µg/mL,> 128 µg/mL,–,–,–,–,–,–,–,–
